Values after ≈ are worked out from the molar mass of the structure shown.
Experiments:
[1] = Solubility of the compound in […] at pH 2 at 200 uM incubated for 24 hrs by UV-vis detection based HPLC analysis; assay type: physicochemical
Summary of the method: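 10 mM DMSO stock added to 10 mM potassium phosphate buffer at pH 2 or pH 7, or FaSSIF pH 6.5, to 200 μM total; 24 h equilibration, filtration, then reverse-phase HPLC with UV–vis detection.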

[2] = Oral bioavailability in dog; assay type: ADME, organism-based, Canis lupus familiaris; settings: in vivo
[3] = biological target: Protein arginine N-methyltransferase 5 (Homo sapiens, UniProt O14744); assay: Inhibition of PRMT5 (unknown origin) assessed as inhibition of symmetric dimethylation of arginine incubated for 3 days by fluorescence based cellular target engagement assay
Summary of the method: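 MCF-7 cells (4000/well, collagen-coated plates) in EMEM with 0.01 mg/mL insulin and 10% FBS; 10-point 1:3 titration from 10,000 nM; 3 days at 37 °C/5% CO2; fixed, permeabilized, anti-SDMA antibody, then Alexa488 anti-rabbit IgG plus Hoechst; nuclear fluorescence by high-content imaging versus DMSO; EC50 by four-parameter robust fit.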

[4] = Unbound clearance in dog; assay type: ADME, Canis lupus familiaris; settings: in vivo
[5] = Plasma clearance in rat; assay type: ADME
Z-138 [6] = assay: Antiproliferative activity against human Z138 cells incubated for 10 days by cell titer-glo assay; assay type: functional, cell-based; settings: Z-138, 240 h
[7] = Unbound volume of distribution in dog; assay type: ADME, Canis lupus familiaris; settings: in vivo
[8] = MRT in rat; assay type: ADME; settings: in vivo
[9] = Unbound clearance in rat; assay type: ADME; settings: in vivo
[10] = Solubility of the compound in FaSSIF at pH 7 at 200 uM incubated for 24 hrs by UV-vis detection based HPLC analysis; assay type: physicochemical
[11] = MRT in dog; assay type: ADME, Canis lupus familiaris; settings: in vivo
[12] = Unbound volume of distribution in rat; assay type: ADME; settings: in vivo
[13] = Oral bioavailability in rat; assay type: ADME, organism-based; settings: in vivo
Z-138 [14] = assay: Antitumor activity against human Z138 cells implanted in CB17.SCID mouse assessed as tumor growth inhibition at 30 mg/kg, po bid measured at 13 days relative to control; assay type: functional; settings: Z-138, po, 312 h, time 13 day, read-out: TGI
Z-138 [15] = assay: Antitumor activity against human Z138 cells implanted in CB17.SCID mouse assessed as […] at 5 mg/kg, po bid measured at 13 days relative to control; assay type: functional; settings: Z-138, po, 312 h, time 13 day, read-out: TGI
Summary of the method: (§1)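 Female CB17.SCID mice implanted subcutaneously with 5 × 10⁶ Z138 cells; dosing began at about 100 mm³, n = 10 per group; daily PO at 10, 30 or 60 mpk QD or 5 mpk BID in 0.5% methylcellulose; tumor volume (L × W²)/2 and body weight twice weekly; %TGI at day 13 from change in tumor volume versus vehicle.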

CYP3A4 = CYP3A4 (Homo sapiens, UniProt P08684); assay: Ratio of IC50 for time dependent inhibition of CYP3A4 (unknown origin) in absence of NADPH to IC50 for time dependent inhibition of CYP3A4 (unknown origin) in presence of NADPH; settings: read-out: Ratio IC50
[16] = Toxicity in CB17.SCID mouse implanted with human Z138 cells assessed as body weight change at 10 to 60 mg/kg, po bid measured up, to 14 days relative to control; assay type: organism-based; settings: in vivo, 336 h, in the assay text read “po qd” for “po bid”, dose 10-60 mg/kg, time 14 day; summary of the method: as §1
Z-138 [17] = assay: Antitumor activity against human Z138 cells implanted in CB17.SCID mouse assessed as tumor growth inhibition at […] measured at 13 days relative to control; assay type: functional; settings: Z-138, po, 312 h, time 13 day, read-out: TGI
Z-138 [18] = assay: Antitumor activity against human Z138 cells implanted in CB17.SCID mouse assessed as tumor growth inhibition at 60 mg/kg, po bid measured at 13 days relative to control; assay type: functional; settings: Z-138, po, 312 h, time 13 day, read-out: TGI

Chain of Protein arginine N-methyltransferase 5 (O14744 whole entry): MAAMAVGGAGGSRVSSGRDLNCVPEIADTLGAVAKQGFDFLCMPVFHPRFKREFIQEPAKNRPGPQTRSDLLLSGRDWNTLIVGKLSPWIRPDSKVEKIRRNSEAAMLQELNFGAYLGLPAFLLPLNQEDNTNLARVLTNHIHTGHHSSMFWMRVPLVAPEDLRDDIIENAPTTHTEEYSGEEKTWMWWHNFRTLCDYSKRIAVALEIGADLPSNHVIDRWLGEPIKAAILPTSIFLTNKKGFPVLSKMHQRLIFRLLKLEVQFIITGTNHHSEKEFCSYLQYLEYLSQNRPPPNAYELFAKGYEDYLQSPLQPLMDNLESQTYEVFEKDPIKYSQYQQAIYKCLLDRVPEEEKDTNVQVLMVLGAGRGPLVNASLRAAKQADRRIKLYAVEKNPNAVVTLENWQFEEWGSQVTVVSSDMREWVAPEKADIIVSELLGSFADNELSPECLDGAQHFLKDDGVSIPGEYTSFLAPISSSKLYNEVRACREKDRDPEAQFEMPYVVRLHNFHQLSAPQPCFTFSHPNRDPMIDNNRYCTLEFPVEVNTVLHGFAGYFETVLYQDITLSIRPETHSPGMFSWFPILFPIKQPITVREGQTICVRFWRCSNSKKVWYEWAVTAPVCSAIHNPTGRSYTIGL
Chain of CYP3A4 (P08684 whole entry): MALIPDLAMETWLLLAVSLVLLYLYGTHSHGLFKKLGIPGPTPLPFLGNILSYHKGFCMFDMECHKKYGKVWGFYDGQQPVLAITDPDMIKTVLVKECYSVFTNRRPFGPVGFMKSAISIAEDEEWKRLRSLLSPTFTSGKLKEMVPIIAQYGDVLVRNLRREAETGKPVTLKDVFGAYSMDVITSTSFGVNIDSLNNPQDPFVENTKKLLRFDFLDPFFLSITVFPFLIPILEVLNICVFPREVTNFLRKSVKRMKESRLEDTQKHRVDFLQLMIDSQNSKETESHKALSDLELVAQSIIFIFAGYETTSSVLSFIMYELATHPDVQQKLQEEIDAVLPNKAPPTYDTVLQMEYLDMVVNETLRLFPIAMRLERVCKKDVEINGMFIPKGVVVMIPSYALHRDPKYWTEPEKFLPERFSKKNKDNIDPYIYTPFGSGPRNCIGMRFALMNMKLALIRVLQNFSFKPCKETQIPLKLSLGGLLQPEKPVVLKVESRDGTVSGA

| solubility at 24 h, 200 µM [1] [µM] | bioavailability [2] [%] | EC50 [3] [nM] | CL free [4] [mL/min/kg] | clearance [5] [mL/min/kg] | Vdu [7] [L/kg] | MRT [8] [h] | CL free [9] [mL/min/kg] | solubility at 24 h, 200 µM [10] [µM] | MRT [11] [h] | Vdu [12] [L/kg] | bioavailability [13] [%] | SMILES | EC50 (Z-138 [6]) [nM] | inhibition in vivo at 30 mg/kg (Z-138 [14]) [%] | inhibition in vivo at 5 mg/kg (Z-138 [15]) [%] | IC50 shift (CYP3A4) | Activity [16] | inhibition in vivo (Z-138 [17]) [%] | inhibition in vivo at 60 mg/kg (Z-138 [18]) [%] |
| --- | --- | --- | --- | --- | --- | --- | --- | --- | --- | --- | --- | --- | --- | --- | --- | --- | --- | --- | --- |
| 190 (≈ 92.1 µg/mL) | 45 | 0.84 | 72 | 14 | 43 | 2.5 | 368 | 25 (≈ 12.1 µg/mL) | 9.9 | 54 | 24 | Nc1nc2cc(C[C@@H]3CC[C@@]4(O)[C@@H]3C[C@@H](n3cc(F)c5c(N)ncnc53)[C@@H]4O)cc(F)c2cc1F | 5.8 |  |  |  |  |  |  |
| 149 (≈ 68.9 µg/mL) |  | 1.5 |  | 9 |  | 3.2 | 789 | 123 (≈ 56.9 µg/mL) |  | 150 | 17 | Cc1nc(N)c2ccn([C@@H]3C[C@@H]4[C@H](Cc5ccc6cc(F)c(N)nc6c5)CC[C@]4(O)[C@H]3O)c2n1 | 4.1 |  |  |  |  |  |  |
| 147 (≈ 74.9 µg/mL) |  | 2.9 |  | 15 |  | 1.6 | 1559 | 20 (≈ 10.2 µg/mL) |  | 136 | 10 | Nc1nc2cc(C[C@@H]3CC[C@@]4(O)[C@@H]3C[C@@H](n3ccc5c(N)ncnc53)[C@@H]4O)ccc2cc1Br | 6.9 |  |  |  |  |  |  |
| 199 (≈ 101 µg/mL) |  | 1.1 |  | 13 |  | 1.5 | 835 | 14 (≈ 7.12 µg/mL) |  | 143 | 74 | Cc1ncnc2c1ccn2[C@@H]1C[C@@H]2[C@H](Cc3ccc4cc(Br)c(N)nc4c3)CC[C@]2(O)[C@H]1O | 1.6 |  |  |  |  |  |  |
| 146 (≈ 67.5 µg/mL) |  | 0.97 |  | 38 |  | 1.1 | 788 | 66 (≈ 30.5 µg/mL) |  | 50 | 10 | Cc1cn([C@@H]2C[C@@H]3[C@H](Cc4ccc5cc(F)c(N)nc5c4)CC[C@]3(O)[C@H]2O)c2ncnc(N)c12 | 3.7 |  |  |  |  |  |  |

Second part, the molecule before the results:

| SMILES | solubility at 24 h, 200 µM [1] [µM] | bioavailability [2] [%] | EC50 [3] [nM] | CL free [4] [mL/min/kg] | clearance [5] [mL/min/kg] | Vdu [7] [L/kg] | MRT [8] [h] | CL free [9] [mL/min/kg] | solubility at 24 h, 200 µM [10] [µM] | MRT [11] [h] | Vdu [12] [L/kg] | bioavailability [13] [%] | EC50 (Z-138 [6]) [nM] | inhibition in vivo at 30 mg/kg (Z-138 [14]) [%] | inhibition in vivo at 5 mg/kg (Z-138 [15]) [%] | IC50 shift (CYP3A4) | Activity [16] | inhibition in vivo (Z-138 [17]) [%] | inhibition in vivo at 60 mg/kg (Z-138 [18]) [%] |
| --- | --- | --- | --- | --- | --- | --- | --- | --- | --- | --- | --- | --- | --- | --- | --- | --- | --- | --- | --- |
| Cc1ncnc2c1ccn2[C@@H]1O[C@@H]2[C@@H](Oc3ccc4cc(Cl)c(N)nc4c3)CC[C@]2(O)[C@H]1O | 160 (≈ 74.9 µg/mL) |  | 4 |  | 8 |  | 1.4 | 710 | 2 (≈ 0.936 µg/mL) |  | 59 | 71 | 24 |  |  |  |  |  |  |
| Nc1nc2cc(C[C@@H]3CC[C@@]4(O)[C@@H]3O[C@@H](n3ccc5c(N)ncnc53)[C@@H]4O)ccc2cc1Cl | 159 (≈ 74.2 µg/mL) |  | 1.2 |  | 46 |  | 1.3 | 1045 | 60 (≈ 28 µg/mL) |  | 79 | 8 | 3.2 |  |  |  |  |  |  |
| CNc1ncnc2c1ccn2[C@@H]1O[C@@H]2[C@@H](Oc3ccc4cc(Br)c(N)nc4c3)CC[C@]2(O)[C@H]1O | 163 (≈ 86 µg/mL) |  | 5.3 |  | 12 |  | 1.2 | 3143 | 14 (≈ 7.38 µg/mL) |  | 222 | 68 | 23 |  |  |  |  |  |  |
| Cc1ncnc2c1ccn2[C@@H]1O[C@@H]2[C@H](Cc3ccc4cc(Br)c(N)nc4c3)CC[C@]2(O)[C@H]1O | 186 (≈ 94.9 µg/mL) |  | < 0.5 |  | 27 |  | 1.1 | 2163 | 21 (≈ 10.7 µg/mL) |  | 148 | 46 | 1.4 |  |  |  |  |  |  |
| Nc1nc2cc(C[C@@H]3CC[C@@]4(O)[C@@H]3O[C@@H](n3ccc5c(N)ncnc53)[C@@H]4O)c(F)cc2cc1F | 156 (≈ 73.1 µg/mL) |  | 2.8 |  | 40 |  | 1.6 | 844 | 110 (≈ 51.5 µg/mL) |  | 80 | 30 | 20 |  |  |  |  |  |  |
| Cc1ncnc2c1ccn2[C@@H]1O[C@@H]2[C@@H](Oc3ccc4cc(Br)c(N)nc4c3)CC[C@]2(O)[C@H]1O | 161 (≈ 82.5 µg/mL) | 44 | 4.7 | 329 | 4 | 93 | 1.6 | 1444 | < 1 | 4.6 | 139 | 42 | 17 | 76 | 33 | > 2.4 | Non-Toxic | 45 | 71 |
